From PubChem
Jurkat viability: cytotoxicity toward Jurkat T cells, primary screen, cytotoxicity control, cell-based, Jurkat E6.1, 60K MLSMR library; Jurkat E6.1 viability, ATP luminescence, 48 h; inhibition, % at 4 µM; 56,000 tested, 1.2% active; AID 463, 2006;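 active = inhibition above the mean inhibition of all tested compounds plus 3 SD, cut at about 28% in these data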
Lung fibro prol: antiproliferative effect on LL 47 fibroblasts – human, LL 47 cells, CellTiter-Glo luminescence, primary screen | 85,000 tested, 1.1% active | viability, % at 10 µM | LL 47 human lung fibroblast viability, ATP luminescence; active compounds read low;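 active = viability at or below 50% in the single dose screen; inactive = viability above 50%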;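 also: compound exposure lasted 72 h before the ATP readout; 100% = median luminescence of untreated cell-only wells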
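test system = LL 47 human lung fibroblasts | amount = 1,150 fibroblasts seeded per well | medium = 15% FBS in IMEM | times = overnight cell rest, 72 h compound treatment at 37 °C | measured by = CellTiter-Glo luminescence measuring cellular ATP | read-out = viability percentage against median untreated-cell control | benchmarks = cell-only wells, no compound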
H69AR growth 86K: proliferation blockers of H69AR lung cancer cells, primary screen, cell-based, human, 86K library; H69AR lung tumor viability, ATP luminescence, 72 h; active compounds read low; viability, % at 10 µM; 85,000 tested, 6% active;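 active = viability at or below 40%; inactive = viability above 40%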;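 also: multidrug resistant small cell line overexpressing MRP-1 efflux transporter; 100% = mean luminescence of untreated control wells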
HUVEC inhibit: inhibitors of HUVEC proliferation, primary screen, cell-based, 384-well; viability, % at 10 µM (by protocol); AID 648, 2007; 86,000 tested, 1.1% active; CellTiter-Glo luminescence, 72 h; active compounds read low;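 active = viability at or below 30%; inactive = viability above 30%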;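 also: 100% = median luminescence of DMSO-only cell control wells on each plate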
tolC growth inh: growth inhibitors of E. coli tolC mutant, primary screen, strain BW25113 ΔtolC::kan, 384-well; OD615; growth inhibition, % at 10 µM (by protocol); 65,000 tested, 2.2% active; AID 573, 2007;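 active = growth inhibition at or above a cutoff equal to the mean over every tested compound plus 3 SD, cut at about 60% in these data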;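 also: growth measured after 20 h incubation at 37 °C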
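Test system: tolC-deleted E. coli BW25113; medium: LB with kanamycin 50 µg/mL; compound: single-point testing at 10 µM; incubation: 20 h compound exposure of bacteria at 37 °C; signal: OD at 615 nm; evaluation: growth inhibition in percent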
E coli WT exp: growth inhibitors of wild-type E. coli, primary screen, strain BW25113, expanded library, OD600; OD600 absorbance; growth inhibition, % at 100 µM; 98,000 tested, 0.15% active; AID 710, 2007;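 active = growth inhibition above about 50% at one test dose, limit read from the data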;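 also: growth measured after 20 h incubation at 37 °C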
An asterisk follows results filed as active; · = not tested or not shown. In the library only some 6.4% were active in any assay of this set; here they are far more common.

SMILES	Jurkat viability	Lung fibro prol	H69AR growth 86K	HUVEC inhibit	tolC growth inh	E coli WT exp
O=C(CN(C(=O)c1cc2c(s1)CCC2)C1CCCC1)NCc1cccs1	·	92	66	98	45	-4
Cc1csc2ncc(C(=O)NC(C)c3ccccc3)c(=O)n12 (stereo not drawn)	-9	·	·	·	13	1
Cc1sc(NC(=O)c2ccc(Cl)s2)c(C(N)=O)c1C	-7	88	11*	60	21	1
Clc1cccc(-c2ccc(/C=N/n3cnnc3)o2)c1Cl	·	90	106	9.8*	·	·
Cc1ccc(S(=O)(=O)Oc2ccccc2/C=N/NC(=O)c2c(Cl)cnn2C)cc1	·	98	33*	86	·	·
Cc1cccc(NC(=S)c2nc3ccccc3s2)c1	·	·	·	·	·	-19
CCCCCCCOC(=O)C1=C(C)Nc2ncnn2C1c1cccs1 (stereo not drawn)	·	77	82	63	·	0
COc1ccc(CNC(=O)c2c(N)n(CCCN3CCOCC3)c3nc4ccccc4nc23)cc1	·	92	1.2*	7.0*	·	6
CCCCN(C)C/C(O)=C(\C#N)c1nc(-c2ccccc2)cs1	·	96	39*	82	·	0
Cc1cc(Cl)ccc1OCC(=O)NCc1ccncc1	·	101	93	103	·	12
C/C(CC(=O)Nc1ccc(OCc2ccccc2)cc1)=N\NC(=O)C(=O)Nc1ccc(C)c(Cl)c1	·	·	·	·	·	1
Cc1ccc(C(=O)Nc2sc3c(c2C#N)CCCCC3)cc1C	·	100	82	103	·	·
CCOC(=O)c1sc(N)c(C#N)c1CSc1nnc(C2CCCCC2)n1N	4	101	77	93	7	-8
CCCCn1c2c(c(=N)c3c1CCC3)CCC2	69*	79	87	79	16	8
CC(=O)c1cccc(NC(=O)C2CCN(S(=O)(=O)c3ccccc3)CC2)c1	·	107	71	91	·	3
O=C(c1cc(C2CC2)nc2ccccc12)N1N=C(C(F)F)CC1(O)C(F)F (stereo not drawn)	·	98	75	112	·	·
COc1ccc2[nH]c(=O)c(CN(Cc3cccs3)S(=O)(=O)c3c(C)ccc4nsnc34)cc2c1	·	69	2.7*	65	·	-5
CCOC(=O)Cn1c(=O)c2c(nc(N3CCCCC3)n2Cc2ccccc2)n(C)c1=O	12	96	24*	102	33	1
Cc1nc(NC2=NCN(CCc3ccccc3)CN2)nc2ccccc12	8	84	65	87	27	·
CCc1ccc(NC(=O)C(CC)Sc2nc3cc4c(cc3c(=O)n2Cc2ccco2)OCO4)cc1 (stereo not drawn)	·	28*	9.8*	35	·	-3
Cc1ccc(C)c(NC(=O)c2ccccc2O)c1	3	97	19*	81	80*	3
CCOc1ccc(N2C(=O)CC(Sc3nc(-c4cccs4)cc(C(F)(F)F)c3C#N)C2=O)cc1 (stereo not drawn)	·	·	·	·	·	-12
CCOC(=O)CSc1ccc(-c2nc3cc(C)c(C)cc3[nH]2)cn1	·	77	84	117	·	-4
COc1ccc(OCCn2c(=N)n(CCO)c3ccccc32)cc1	-7	97	80	107	-3	-3
O=C(CSc1nnc(-c2cccs2)n1-c1ccccc1)N1CCc2ccccc21	-6	·	16*	95	5	·
SMILES	Jurkat viability	Lung fibro prol	H69AR growth 86K	HUVEC inhibit	tolC growth inh	E coli WT exp
COc1ccccc1OCC(O)Cn1c(=N)n(Cc2ccccc2)c2ccccc21 (stereo not drawn)	·	60	51	36	36	2
CSc1nc2c(cnn2-c2ccc(C)c(C)c2)c(=O)[nH]1	-4	100	20*	38	-19	-17
CC1=C(C)/C(=N/OC(=O)c2cccc([N+](=O)[O-])c2)C=CC1=O	·	89	11*	88	·	·
CCCn1c2c(c(O)c(C(=O)NC)c1=O)CCCC2	4	87	92	86	21	7
Fc1ccc(N2CCN(C(c3cccs3)c3nnnn3C3CCCC3)CC2)cc1 (stereo not drawn)	0	92	87	105	3	-20
COc1cc(C(=O)N2CCCc3ccccc32)cc(OC)c1OC	·	112	25*	89	·	·
Cc1c(NC(=O)CC(=O)Nc2c(C)n(C)n(-c3ccccc3)c2=O)c(=O)n(-c2ccccc2)n1C	4	90	85	101	-11	6
